Source: PubChem (Sanford-Burnham Center for Chemical Genomics)
LMPTP block: blocks human LMPTP phosphatase; P24666; recombinant LMPTP-A, OMFP fluorogenic substrate, fluorescence intensity; inhibition, % at 20 µM; 360,000 tested, 0.22% active; AID 651560;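 active means compounds that cut the enzyme signal by at least half of the control window in the single-dose screen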;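 further: plate controls were DMSO wells with enzyme plus substrate for no effect and substrate without enzyme for full effect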
Target sequence (P24666 whole entry, looked up): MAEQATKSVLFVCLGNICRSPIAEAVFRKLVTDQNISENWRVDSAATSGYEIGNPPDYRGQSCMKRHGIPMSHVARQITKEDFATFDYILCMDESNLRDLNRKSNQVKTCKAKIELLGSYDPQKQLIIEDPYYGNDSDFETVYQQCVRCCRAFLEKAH
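Assay system: LMPTP-A, protein tyrosine phosphatase of low molecular weight / Medium: pH 6.0 Bis-Tris buffer with DTT and Triton X-100 / Schedule: 50 min enzyme reaction at room temperature, protected from light / Measured by: endpoint fluorescence intensity from OMFP dephosphorylation / Read-out basis: % inhibition relative to no-enzyme and uninhibited control wells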
DNMT1 inh: blocks human DNA methyltransferase DNMT1 | DNMT1 molecular beacon, Hinp1I cleavage, fluorescence | 360,000 tested, 0.83% active | P26358 | inhibition (reported as % activation of signal), % at 10 µM; in the data active means inhibition above about 50%
SUMO1 PPI mod: modulators of human SUMO1-mediated protein-protein interactions; P63165; SUMO1 binding to a labelled peptide, TR-FRET, 1 h; inhibition, % at 20 µM; 360,000 tested, 0.33% active; AID 602429; in the data active means inhibition above about 37%
STEP inh: inhibitors of human striatal-enriched phosphatase STEP | P54829 | inhibition, % at 20 µM | recombinant STEP, OMFP fluorogenic substrate, fluorescence | 360,000 tested, 0.25% active;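 active means inhibition at 20 µM, scaled per plate between control wells, above about 37%, limit read from the data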;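 further: 0% = DMSO with enzyme and substrate and 100% = substrate only without enzyme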
Target sequence (P54829 whole entry, looked up): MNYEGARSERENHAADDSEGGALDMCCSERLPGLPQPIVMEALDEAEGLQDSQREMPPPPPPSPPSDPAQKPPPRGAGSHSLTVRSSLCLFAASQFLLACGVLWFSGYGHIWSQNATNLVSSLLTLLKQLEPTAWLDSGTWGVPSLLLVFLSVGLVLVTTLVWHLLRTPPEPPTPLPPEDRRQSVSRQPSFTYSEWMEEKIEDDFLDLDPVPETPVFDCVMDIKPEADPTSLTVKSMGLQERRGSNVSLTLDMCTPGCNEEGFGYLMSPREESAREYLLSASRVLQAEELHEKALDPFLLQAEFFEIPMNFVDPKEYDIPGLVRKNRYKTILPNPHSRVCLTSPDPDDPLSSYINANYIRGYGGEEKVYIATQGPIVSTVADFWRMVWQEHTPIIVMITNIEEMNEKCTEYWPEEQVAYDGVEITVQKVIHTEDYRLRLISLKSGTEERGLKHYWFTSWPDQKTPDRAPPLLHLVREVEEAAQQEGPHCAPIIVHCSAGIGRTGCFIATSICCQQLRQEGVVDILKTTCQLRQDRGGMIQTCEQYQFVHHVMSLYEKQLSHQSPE
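System: isolated STEP enzyme; schedule: 20 min enzyme reaction at room temperature, protected from light; medium: Bis-Tris buffer pH 6.0, 2.5 mM DTT, 0.005% Tween 20; signal: fluorescence, 480/540 nm; dosing: single compound dose of 20 µM, 1% DMSO final; also added: OMFP substrate, 25 µM final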
SUMO HTRF inh: blocks human SUMOylation mediated by UBC9; HTRF SUMOylation assay, SAE1/SAE2 + UBC9, in vitro; inhibition, % at 35 µM; 290,000 tested, 0.36% active; in the data active means inhibition above about 50%, passing the limit was not always enough; inconclusive means no clear call, values can overlap the other calls
Scp1 inh: blocks human Scp-1 phosphatase activity; inhibition, % at 20 µM; Recombinant Scp1, phosphopeptide, malachite green phosphate absorbance; Q9GZU7; 340,000 tested, 0.88% active;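 active means inhibition above about 50% at 20 µM, limit read from the data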;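 further: plate controls were DMSO wells with enzyme for no effect and wells lacking enzyme for full effect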
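Test system: SCP-1 phosphatase catalytic domain, residues 76-261 | Compound dosing: One concentration, 20 µM, with 1.0% DMSO | Schedule: 45 min room-temperature reaction, 5 min colour, 30 min stabiliser | Detection: Absorbance at 630 nm | Read-out basis: % inhibition of SCP-1 phosphate liberation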
Scp1 confirm: confirmation of human Scp-1 phosphatase inhibitors | shares compounds with Scp1 inh | recombinant SCP-1 catalytic domain, phosphate release, malachite green absorbance | inhibition, % at 20 µM | 2,500 tested, 61% active;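 further: plate controls were DMSO with enzyme for no effect and buffer wells lacking enzyme for full effect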
MG interference: interferes with malachite green readout, flagging false Scp-1 hits | shares compounds with Scp1 inh | Colorimetric interference counterscreen, malachite green absorbance 630 nm | apparent inhibition (interference), % at 20 µM | 2,500 tested, under 10 active | AID 540313;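 further: compounds added after enzyme reaction finished so only phosphate colour detection is probed; plate controls were DMSO wells with completed Scp-1 reaction for no effect and substrate wells lacking enzyme for full effect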
Scp1 DSF: validation of human Scp-1 inhibitors by thermal shift binding. shares compounds with Scp1 inh. Recombinant SCP1, Sypro Orange thermal shift Tm. thermal shift relative to vanadate control, % at 40 µM. 1,500 tested, 25% active;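 active means substances whose mean melting-temperature shift, as a percentage of the reference inhibitor's shift, reaches about 5.3%, limit read from the data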;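 further: 0% = Tm of DMSO wells and 100% = Tm with sodium orthovanadate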
Beacon interf DR: counter-screen for DNMT1 inhibitors: spectral interference, dose response. molecular beacon fluorescence. shares compounds with DNMT1 inh. 200 tested, under 10 active. IC50, µM. AID 602382; call rule not given here
DNMT1 confirm: confirmation of human DNMT1 inhibitors | shares compounds with DNMT1 inh | DNMT1 molecular beacon HinP1I cleavage, fluorescence | inhibition, % at 10 µM | 2,300 tested, 8% active | AID 602385;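 active means average inhibition of at least 30% in the single-concentration confirmation test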
DNMT1 interf: shows spectral interference in the DNMT1 beacon assay; shares compounds with DNMT1 inh; DNMT1 molecular beacon spectral interference counterscreen, fluorescence 485/520; activation (fluorescence interference), % at 10 µM; 2,300 tested, 1% active;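 active means activation of at least 30% at 10 µM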;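 further: DNMT1 catalytic domain with a HinP1I cleavage step and a FAM/dabcyl DNA beacon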
The depositor's hits bear a star; ? = inconclusive; . = no result given. Rows were chosen to be rich in hits. Some 1.9% of all compounds tested hit in one or more screens of this group.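 How the source made its calls, unless noted: active means inhibition of at least 30% at 20 µM; inactive means the rest.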

SMILES	LMPTP block	DNMT1 inh	SUMO1 PPI mod	STEP inh	SUMO HTRF inh	Scp1 inh	Scp1 confirm	MG interference	Scp1 DSF	DNMT1 confirm	DNMT1 interf	others
CCOc1ccc(N2C(=O)NC(=O)/C(=C\c3ccc(N4CCCCC4)o3)C2=O)cc1	14	11	-72	2	8	-14	.	.	.	.	.
Cc1cc(/C=C2\C(=O)NC(=O)N(Cc3ccccc3Cl)C2=O)c(C)n1-c1ccc(C(=O)O)cc1	7	71*	20	2	25	66*	67*	-10	-1	.	.
Cc1cc(/C=C2\C(=O)NC(=O)N(Cc3ccccc3)C2=O)c(C)n1-c1ccc(Cl)c(C(=O)O)c1	16	103*	32	84*	59*	72*	60*	-19	8.7*	72*	-1	Beacon interf DR=>99
CN(C)c1ccc(/C=C2\C(=O)NC(=O)N(Cc3ccc(F)cc3)C2=O)cc1	0	-7	4	-1	10	-1	.	.	.	.	.
C[C@]12CCC(OC(=O)CCC(=O)O)CC1=CCC1C2CC[C@]2(C)C(=O)CCC12 (stereo not given in full)	-1	91*	-1	18	-9	9	.	.	.	4	4
Cn1cccc1/C=C1\C(=O)NC(=O)N(Cc2ccco2)C1=O	41	104*	15	56*	33	80*	45*	-23	8.1*	20	2
COc1cccc(CC(=O)N(C)C2CCCN(Cc3ccccc3F)C2)c1 (stereo not given)	-3	-2	2	2	12	-6	.	.	.	.	.
Cc1ccc(S(=O)(=O)Cc2ccc(C(=O)N3CCC4(CC3)OCCO4)o2)cc1	-1	58*	0	4	5	57*	52*	-8	1	1	3
CCc1sc(C(=O)N2CCC3(CC2)OCCO3)cc1Br	-1	1	-2	0	?	54*	-7	-5	.	.	.
O=C1NC(=O)N(Cc2ccc(F)cc2)C(=O)/C1=C\c1ccoc1	11	88*	33	15	16	64*	.	.	.	3	-1
Cc1ccc(N2C(=O)NC(=O)/C(=C/c3ccc(-c4ccc(C(=O)O)c(Cl)c4)o3)C2=O)cc1	0	41	14	4	25	58*	55*	-18	-7	.	.
CCN(C(=O)COC(=O)Cc1ccccc1)c1c(N)n(Cc2ccccc2)c(=O)[nH]c1=O	0	86*	-4	-1	.	-8	.	.	.	4	3
C=CCOC(=O)C1C(C(=O)O)C2(Cl)C(Cl)=C(Cl)C1(Cl)C2(Cl)Cl (stereo not given)	-2	-3	10	1	.	-5	.	.	.	.	.
Clc1ccc(COC(Cn2ccnc2)c2ccc(Cl)cc2Cl)cc1 (stereo not given)	2	7	4	2	30	-3	.	.	.	.	.
CC(N)Cc1c[nH]c2ccc(OCc3cccs3)cc12 (stereo not given)	0	1	-1	0	.	-12	.	.	.	.	.
NC1CCc2cc(O)c(O)cc2C1 (stereo not given)	0	7	-1	-2	.	-12	.	.	.	.	.
O=c1[nH]c(=O)n(Cc2ccco2)c(O)c1/C=N/N1CCCCCC1	-1	10	0	-2	21	-2	.	.	.	.	.
CC(=NCC1CCCO1)c1c(O)n(-c2ccccc2C)c(=O)[nH]c1=O (stereo not given)	-2	2	5	-4	11	-10	.	.	.	.	.
CC(N)Cc1c[nH]c2ccc(O)cc12 (stereo not given)	-1	76*	-1	1	.	-14	.	.	.	1	3
c1ccc(CNc2c3c(nc4ccccc24)CCC3)cc1	40	-3	0	-3	-12	2	.	.	.	.	.
O=C1NC(=S)NC(=O)C1=Cc1ccc(OCC(=O)N2CCCC2)cc1	0	9	11	1	-1	51*	51*	-10	-13	.	.
Cc1cc(/C=C2\C(=O)NC(=O)N(c3cccc(F)c3)C2=O)c(C)n1-c1ccc(C(=O)O)c(Cl)c1	1	60*	1	19	14	51*	58*	3	0	.	.
CCN1C(=O)/C(=C\c2ccc([N+](=O)[O-])s2)C(=O)NC1=S	.	.	.	.	20	.	.	.	.	.	.
C[N+]12CCC(CC1)C(=C(c1ccccc1)c1ccccc1)C2	0	5	-3	-3	-18	94*	78*	-20	-17	.	.
Clc1ccc(-c2nc3ccc(Cl)cn3c2CN2CCOCC2)cc1	0	73*	15	0	-5	-3	.	.	.	2	5
SMILES	LMPTP block	DNMT1 inh	SUMO1 PPI mod	STEP inh	SUMO HTRF inh	Scp1 inh	Scp1 confirm	MG interference	Scp1 DSF	DNMT1 confirm	DNMT1 interf	others
CCOc1cc(C=C2C(=O)NC(=O)NC2=O)ccc1OCC(=O)N1CCOCC1	-1	-12	-3	-3	38	-3	.	.	.	.	.
O=C1CC=C2C3CC4N(CCC45c4ccccc4N1C25)CC3=CCO (stereo not given)	-2	3	0	2	.	-3	.	.	.	.	.
COc1ccc(C(=O)C2CCCN(Cc3ccc(F)cc3F)C2)cc1F (stereo not given)	-2	0	7	-3	13	-6	.	.	.	.	.
CN1CCc2nc(SCc3cccc(Br)c3)c(C#N)cc2C1	5	70*	-11	3	10	-13	.	.	.	2	4
O[C@H]1C2CCC1C(N1CCCCC1)CC2 (stereo not given in full)	-2	4	0	7	5	6	.	.	.	.	.
CC1=C(C)CC2(CC1)C(=O)NC(=O)NC2=O	-2	3	-2	1	.	0	.	.	.	.	.
